The results in this text go back to ChEMBL document CHEMBL5252537, “Usnic Acid Benzylidene Analogues as Potent Mechanistic Target of Rapamycin Inhibitors for the Control of Breast Malignancies” (J Nat Prod, 2017).

The target in assay [1] is T1, mTORC2 (Homo sapiens) (UniProt P42345+Q6R327+Q9BVC4+Q9BPZ7). Nature of the assay: Inhibition of mTORC2 in human MDA-MB-231 cells assessed as reduction in Akt phosphorylation at Ser473 residue at 15 to 25 uM by Western blot analysis. The following applies: dose 15-25 µM. It counts as cell-based. The gist of the method:
(§1)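 Cells seeded at 5 × 10^5 per 100 mm dish and allowed to attach overnight. Treated with compound or DMSO for 72 h (HGF 100 ng/mL added for MDA-MB-231). Lysed in RIPA buffer with protease inhibitors. 30 μg protein run on SDS-PAGE, transferred to PVDF, blocked in 5% BSA/TBST. Primary antibodies overnight at 4 °C, HRP secondary antibodies, chemiluminescent detection.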
In general terms: In western blotting, separated proteins are transferred to a membrane and probed.

Assay [2] has as its system MDA-MB-231. Nature of the assay: Induction of autophagy in human MDA-MB-231 cells assessed as increase in beclin-1 level by Western blotting analysis. In kind it is functional, cell-based. The following applies: dose 15-25 µM. The gist of the method: as §1
In another assay the test system is T47D. Nature of the assay: Antiproliferative activity against human T47D cells incubated for 72 hrs by MTT assay. It counts as functional, cell-based. In outline:
(§2)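 Cells seeded at 5 × 10^3/well and allowed to attach overnight, then washed with PBS. Compound diluted from 10 mM DMSO stock into medium (100 ng/mL HGF added for c-Met-expressing cells), in triplicate, 72 h at 37 °C. MTT added for 4 h, formazan dissolved in DMSO, absorbance read at 570 nm. Cell numbers taken from a standard curve; IC50 calculated.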

For assay [3], the system named is MDA-MB-231. Nature of the assay: Anti-invasive activity in human MDA-MB-231 cells after 24 hrs […]. It counts as functional, cell-based. The following applies: MDA-MB-231, 24 h.
Assay [4] deals with T1, mTORC2 (Homo sapiens). Nature of the assay: Inhibition of mTORC2 in human MCF7 cells assessed as reduction in Akt phosphorylation at Ser473 residue at 15 to 25 uM by Western blot analysis. It counts as cell-based. The following applies: dose 15-25 µM. In outline:
as §1

Assay [5] deals with Serine/threonine-protein kinase mTOR (Homo sapiens) (UniProt P42345). Nature of the assay: Inhibition of mTOR in human […] cells assessed as reduction in phosphorylated 4E-BP1 level at 15 to 25 uM by Western blot analysis. As to conditions: MCF7, dose 15-25 µM. In kind it is cell-based. In outline: as §1
Assay [6] has the same target. Nature of the assay: Inhibition of mTOR in human MDA-MB-231 cells assessed as reduction in phosphorylated 4E-BP1 level at 15 to 25 uM by Western blot analysis. It counts as cell-based. As to conditions: dose 15-25 µM. The gist of the method: as §1
In assay [7] the test system is MDA-MB-231. Nature of the assay: Antimigratory activity in human MDA-MB-231 cells assessed as inhibition of cell migration after 23 hrs by scratch wound healing assay. It counts as functional, cell-based. The gist of the method:
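Cells seeded at 1 × 10^5/well and grown to a confluent monolayer, then scratched with a 200 μL pipet tip. Held 5 h in serum-free medium, then given medium with HGF (100 ng/mL) plus compound or DMSO. Norstictic acid (15 μM) was the positive control. Wound width photographed at 0 h and followed up to 24 h; cells MeOH-fixed. Percent migration from wound thickness versus DMSO wells; IC50 calculated.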

In assay [8] the target is Serine/threonine-protein kinase mTOR (Homo sapiens) (UniProt P42345). Nature of the assay: Inhibition of mTOR in human MDA-MB-231 cells assessed as reduction in p-S6K level at 15 to 25 uM by Western blot analysis. In kind it is cell-based. As to conditions: dose 15-25 µM. In outline:
as §1

For assay [9], the system named is MDA-MB-231. Nature of the assay: Induction of autophagy in human MDA-MB-231 cells assessed as increase in LC3 level by Western blotting analysis. In kind it is functional, cell-based. The following applies: dose 15-25 µM. In outline: as §1
The subject of a further assay is SK-BR-3. Nature of the assay: Antiproliferative activity against human SK-BR-3 cells incubated for 72 hrs by MTT assay. As to conditions: SK-BR-3, 72 h. It counts as functional, cell-based. In outline: as §2
The test system of assay [10] is MDA-MB-231. Nature of the assay: Antiproliferative activity against human MDA-MB-231 cells incubated for 72 hrs by MTT assay. It counts as functional, cell-based. As to conditions: MDA-MB-231, 72 h. In outline:
as §2
In general terms: Tetrazolium dyes change colour on reduction, which living cells bring about.

Assay [11] deals with MCF7. Nature of the assay: Antiproliferative activity against human MCF7 cells incubated for 72 hrs by MTT assay. In kind it is functional, cell-based. The following applies: MCF7, 72 h. The gist of the method:
as §2

The target of assay [12] is Serine/threonine-protein kinase mTOR (Homo sapiens) (UniProt P42345). Nature of the assay: Inhibition of mTOR in human […] cells assessed as reduction in p-S6K level at 15 to 25 uM by Western blot analysis. In kind it is cell-based. As to conditions: MCF7, dose 15-25 µM. In outline: as §1
The next assay has as its system BT-474. Nature of the assay: Antiproliferative activity against human BT-474 cells incubated for 72 hrs by MTT assay. The following applies: BT-474, 72 h. In kind it is functional, cell-based. The gist of the method: as §2
Another assay deals with MDA-MB-468. Nature of the assay: Antiproliferative activity against human MDA-MB-468 cells incubated for 72 hrs by MTT assay. In kind it is functional, cell-based. As to conditions: MDA-MB-468, 72 h. The gist of the method: as §2
The test system of assay [13] is MCF7. Nature of the assay: Induction of autophagy in human MCF7 cells assessed as increase in LC3 level by Western blotting analysis. It counts as functional, cell-based. As to conditions: dose 15-25 µM. The gist of the method: as §1
Assay [14] deals with MCF7. Nature of the assay: Induction of autophagy in human MCF7 cells assessed as increase in beclin-1 level by Western blotting analysis. In kind it is functional, cell-based. The following applies: dose 15-25 µM. The gist of the method:
as §1

Activity calls are given as the source filed them. The calls are words filed in the database; no cut-off is given here.

The term IC50 denotes the concentration that inhibits the measured activity by half. In the case of `CC(=O)C1=C(O)C=C2Oc3c(C(C)=O)c(O)c(C)c(O)c3[C@]2(C)C1=O` [(-)-USNIC ACID], the inhibition result (at mTORC2 (Homo sapiens) [1]; on mTORC2 (Homo sapiens) [4]; in assay [5]; in [6]; in assay [8]; in [12]) was “Active” in each case. The Activity entry in the assay with MDA-MB-231 [2], with MDA-MB-231 [7], with MDA-MB-231 [9], with MCF7 [13] and in the assay on MCF7 [14] was “Dose-Dependent Effect” in each case. Further, the 50% inhibitory concentration (IC50) with T47D was determined as 15.9 µM; in the assay with MDA-MB-231 [3] it was 14.2 µM; with MDA-MB-231 [7] (MDA-MB-231, 23 h), 13.7 µM; in the assay on SK-BR-3, 14.4 µM; in the assay with MDA-MB-231 [10], 13.1 µM; with MCF7 [11], 11.2 µM. In addition, the half-maximal inhibitory concentration (IC50) was 15.1 µM in the assay on BT-474 and 13.7 µM in the assay with MDA-MB-468.
